Experimental data: ChEMBL document CHEMBL1126324, “Cardiotonic agents. 7. Prodrug derivatives of 4-ethyl-1,3-dihydro- 5-[4-(2-methyl-1H-imidazol-1-yl)benzoyl]-2H-imidazol-2-one” (J Med Chem, 1992)
In brackets after ≈: the same amount, converted by molar mass.

How the values were obtained:
[1] = Partition coefficient was determined in an octanol/ pH 7.4 phosphate buffer system.; format: physicochemical; conditions: octanol/water
[2] = Solubility was measured in pH 7.4 phosphate buffer; format: physicochemical
Summary of the method: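 Solubility in pH 7.4 phosphate buffer, quantified by HPLC.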

[3] = Half life time was observed by 50% conversion to compound 1 at pH 1.5; format: ADME
Summary of the method: (§1)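 Aliquots taken at set intervals; prodrug, parent and internal standard quantified by reversed-phase HPLC with UV detection (alkyl phenyl column, 50 °C, phosphate/CH3CN gradient). t1/2 of drug consumed; mean of at least two determinations.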

[4] = Half life time was observed by 50% conversion to compound 1 at pH 7.4; format: ADME; summary of the method: as §1
[5] = species on record: Mustela putorius furo; assay: Increased contractile force of ferret papillary muscle; format: functional, Muscle tissue
Summary of the method: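 Isolated ferret papillary muscle, 30-min preincubation with compound; value is the concentration (μM) giving a 20% increase in contractile force. Mean of at least two determinations, with and without 1 μM propranolol co-administration.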

[6] = species on record: Canis familiaris; assay: Half life time was observed by 50% conversion to compound 1 in dog plasma; format: ADME, Canis lupus familiaris; conditions: in vitro
Summary of the method: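 Prodrug with internal standard diluted 1:100 from stock in 0.05 M NaH2PO4/0.1% H3PO4 into fasted canine plasma, held at 37 °C. Conversion to parent followed by HPLC; half-life of drug consumed.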

[7] = Inhibition of c-AMP phosphodiesterase

Compound | Partition coefficient [1] | solubility [2] [µM] | T1/2 [3] [h] | T1/2 [4] [h] | T1/2 [6] [h] | IC50 [7] [µM] | C20 [5] [µM]
CCc1nc(O)n(Cc2ccccc2)c1C(=O)c1ccc(-n2ccnc2C)cc1 | – | – | – | – | – | – | 13
CCc1nc(O)n(C(=O)c2ccccc2)c1C(=O)c1ccc(-n2ccnc2C)cc1 | 92 | 23 (≈ 9.21 µg/mL) | 263 | 25 | 0.633 | 157 | 0.2
CCc1nc(O)n(C(=O)Cc2ccccc2)c1C(=O)c1ccc(-n2ccnc2C)cc1 | – | 25 (≈ 10.4 µg/mL) | 39 | 1.5 | – | – | 0.2
CCc1[nH]c(O)nc1C(=O)c1ccc(-n2ccnc2C)cc1 | 7 | 44 (≈ 13 µg/mL) | – | – | – | – | 0.5

Further lines, with some results ahead:

Partition coefficient [1] | solubility [2] [µM] | T1/2 [3] [h] | T1/2 [4] [h] | T1/2 [6] [h] | IC50 [7] [µM] | Compound | C20 [5] [µM]
> 200 | 10 (≈ 3.66 µg/mL) | 132 | 8 | 0.783 | – | CCc1nc(O)n(C(=O)C(C)C)c1C(=O)c1ccc(-n2ccnc2C)cc1 | 0.3
26 | 40 (≈ 13.5 µg/mL) | 21 | 8 | 0.5 | – | CCc1nc(O)n(C(C)=O)c1C(=O)c1ccc(-n2ccnc2C)cc1 | 0.2
52 | 30 (≈ 10.6 µg/mL) | 17 | 6 | 0.5 | – | CCC(=O)n1c(O)nc(CC)c1C(=O)c1ccc(-n2ccnc2C)cc1 | 0.3
